# High-throughput results: PubChem BioAssay, The Scripps Research Institute Molecular Screening Center
# M4 ag: agonists of human muscarinic M4 receptor (CHRM4) | P08173 | CHO-K1 hM4/Gqi5, Fluo-8 calcium fluorescence; vehicle 0%, full acetylcholine response 100% | activation, % at 3 µM | 0.14% of 360,000 active;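 active means activation above the run mean over all test wells plus 3 SD, cut at about 32% in these data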;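 further: peak over basal fluorescence ratio per well then scaled between controls; 0% = DMSO wells and 100% = acetylcholine at EC100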
# Target sequence (P08173 whole entry, looked up): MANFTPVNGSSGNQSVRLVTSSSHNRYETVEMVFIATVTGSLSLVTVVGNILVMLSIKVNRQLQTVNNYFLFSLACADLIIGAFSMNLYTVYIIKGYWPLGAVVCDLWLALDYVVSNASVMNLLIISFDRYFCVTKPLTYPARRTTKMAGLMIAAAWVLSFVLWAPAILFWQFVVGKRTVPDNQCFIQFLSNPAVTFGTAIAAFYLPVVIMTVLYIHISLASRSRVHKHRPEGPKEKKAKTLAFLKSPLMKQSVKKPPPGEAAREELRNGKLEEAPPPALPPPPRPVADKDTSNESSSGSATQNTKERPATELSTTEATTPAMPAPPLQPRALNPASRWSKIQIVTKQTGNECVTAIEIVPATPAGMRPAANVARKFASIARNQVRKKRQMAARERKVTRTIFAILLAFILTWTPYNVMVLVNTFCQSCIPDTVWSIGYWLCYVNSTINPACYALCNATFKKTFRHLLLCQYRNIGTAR
# M4 PAM: potentiates acetylcholine response at human M4 receptor | CHO-K1 hM4/Gqi5, Fluo-8 calcium fluorescence, ACh EC20; 0% = ACh EC20, 100% = maximal ACh | 0.4% of 360,000 active | activation, % at 3 µM | P08173;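 active means activation above its plate's cutoff, the mean activation of sample wells plus 3 SD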
# CHRM5 agonist: CHRM5 agonism in calcium assay; P08912; CHO-K1 hM5 cells, Fluo-8 calcium fluorescence; 0% DMSO wells, 100% maximal acetylcholine response; activation, % at 3 µM; 0.19% of 360,000 active; AID 624037;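 active means activation above the run's mean over test compounds plus 3 SD, cut at about 23% in these data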;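 further: signal is peak over basal fluorescence ratio across the kinetic read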
# M5 PAM: potentiates acetylcholine response at human M5 receptor; activation, % at 3 µM; P08912; CHO-K1 hM5, Fluo-8 calcium, ACh EC20 PAM; 0% = ACh EC20, 100% = ACh EC100; 0.3% of 360,000 active;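 active means activation above the run cutoff, the mean activation of all test compounds plus 3 SD, cut at about 18% in these data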
#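 Assay system: CHO-K1 hM5 cells. Also added: acetylcholine at EC20 concentration, added after compound. Dosing: 3 µM, single dose. Times: compound preincubation 140 s before EC20 acetylcholine addition. Signal: Fluo-8 calcium fluorescence. Measure: % activation relative to EC20 and EC100 ACh responses. Repeats: singlicate, one well per test compound.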
# CHRM5 antagonist: CHRM5 antagonism in calcium assay. P08912. inhibition, % at 3 µM. AID 624040. CHO-hM5 cells, Fluo-8 calcium fluorescence, ACh EC80. 0.59% of 360,000 active;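 active means inhibition above a per-plate cutoff, the mean of that plate's test compounds plus 3 SD, cut at about 27% in these data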;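 further: 0% = acetylcholine EC80 with DMSO and 100% = DMSO without agonist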
# M4 antag: CHRM4 antagonism in calcium assay | P08173 | CHO-hM4 cells, ACh EC80, Fluo-8 calcium fluorescence | inhibition, % at 3 µM | 0.73% of 360,000 active | AID 624125;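 active means inhibition above its plate's cutoff, the mean inhibition of sample wells plus 3 SD, cut at about 27% in these data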;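 further: 0% = acetylcholine EC80 with DMSO and 100% = DMSO without agonist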
# * marks the source's active call; other numbers are inactive results. This is a sample that favours compounds with a hit; in the whole collection about 1.8% have one here.
SMILES,M4 ag,M4 PAM,CHRM5 agonist,M5 PAM,CHRM5 antagonist,M4 antag
COC(=O)CCCC[C@@H]1O[C@H](CCc2ccccc2)CC2=C1C(=O)OC(C)(C)O2,15.0,-7.1,1.1,-16.7,7.0,-1.3
CCN(C(=O)C1CCN(c2nc(-c3ccc(OC)cc3)no2)CC1)c1ccc(OC)cc1,12.7,-6.6,6.5,-20.3,28.3*,-3.7
CC(C)Oc1cccc(C(=O)NC(=S)Nc2ccc(N3CCN(C)CC3)cc2)c1,6.6,-53.6,-19.4,-35.8,14.9,38.6*
Nc1ncnc(Nc2ccc(F)c(Cl)c2)n1,0.6,11.7*,0.0,12.4,-2.3,0.5
CSc1ccccc1NC(=O)CSCc1ccc(C)cc1,-2.2,-0.2,-2.8,3.2,3.9,6.3
CCN(CC)S(=O)(=O)c1ccc(C)c(NC(=O)COC(=O)CCC(=O)c2cccs2)c1,4.4,1.5,0.3,-2.5,5.8,-6.0
CCCCN1CCc2c(c3ccccc3n2Cc2ccccc2)C1,2.5,-9.0,-4.9,-15.2,3.8,-12.0
Cc1ccc2nc(N(CCCN(C)C)C(=O)COc3ccc(Cl)cc3)sc2c1,37.9*,-14.9,0.7,7.8,-1.9,15.5
Cc1occc1C(=O)N1CCCC(CCC(=O)NCc2ccc(F)c(F)c2)C1 (centres undefined),2.2,2.0,-2.0,2.9,1.9,-7.2
CC(C)Cn1c(-c2ccc(F)cc2)n[nH]c1=S,-0.7,-11.3,-9.6,-4.0,2.9,18.4
CCOC(=O)N1CCC(N2CCN(c3cc(C)ccc3C)CC2)CC1,8.4,-20.1,-7.4,-15.9,55.2*,14.7
Cc1ccccc1CCNC(=O)C1CC(O)CN1C(=O)Nc1ccccc1 (centres undefined),0.6,13.7,-5.2,8.8,3.9,-4.3
Cc1c(C(=O)OCC(=O)NCC2CCCO2)cccc1[N+](=O)[O-] (centres undefined),1.3,5.1,-0.3,0.5,0.0,-5.1
CCCN1C(=O)CC(Sc2ncccc2C(=O)O)C1=O (centres undefined),0.5,-2.0,-2.0,-2.2,7.4,6.6
CCOc1ccc(N(CC(=O)NC2CC3CCC2C3)S(=O)(=O)c2ccc(C)cc2)cc1 (centres undefined),-1.3,22.5*,-4.8,2.2,7.8,-13.6
COc1ccc(CN2CCNC(=O)C2CC(=O)N(Cc2nccn2C)C(C)C)c(OC)c1 (centres undefined),0.7,30.8*,-3.4,6.0,-5.1,-1.1
Cc1ccc(C)c(-c2nnc(OCC(=O)Nc3cc(C)on3)c3ccccc23)c1,0.0,16.2*,2.4,8.3,-4.6,-1.0
S=C(Nc1ccc(-c2nc3ccccc3[nH]2)cc1)Nc1cccnc1,0.0,2.8,-3.7,1.9,2.7,1.2
Cc1ccc(N2C(=O)c3cccc4c(N)ccc(c34)C2=O)c2cccnc12,16.3,5.8,37.8*,-12.0,3.8,-1.9
CC(=O)Nc1ccc(-c2csc(Nc3cc(C)ccn3)n2)cc1,6.7,1.9,4.2,-1.2,-5.7,1.6
C[N+](C)(C)CCNC(=O)c1ccccc1,1.4,22.6*,-2.2,8.9,-17.2,-7.4
O=C(Nc1ccc(Cl)cc1)Nc1ccccc1NS(=O)(=O)c1cccs1,22.8,-19.3,7.2,-19.5,44.2*,18.6
CC(C)Cn1c(NCCN(C)C)nc2c1c(=O)[nH]c(=O)n2C,0.5,5.6,-1.5,-1.9,4.2,0.2
COc1ccc(NS(=O)(=O)c2ccc(C)c(C(=O)NCc3ccccc3CN3CCCC3)c2)cc1,1.4,-6.0,-1.8,1.2,-0.7,0.3
Cc1nc(N)sc1C(=O)N/N=C/c1cccnc1,0.1,2.0,3.5,19.5*,-7.7,4.0
SMILES,M4 ag,M4 PAM,CHRM5 agonist,M5 PAM,CHRM5 antagonist,M4 antag
CCCN(CC(=O)Nc1ccccc1C)C(=O)c1ccc(N2CCCC(C)C2)c([N+](=O)[O-])c1 (centres undefined),6.0,2.3,-1.8,0.6,4.9,-7.7
COC(=O)c1ccc(CN2CCC(CO)(Cc3ccccc3Cl)CC2)cc1,1.7,-24.0,-11.3,-3.3,-0.4,27.3*
COc1ccc(CN2CCNC(=O)C2CC(=O)N(C)CC2CCOCC2)cc1C (centres undefined),0.9,6.7,-4.4,2.6,-11.9,-14.5
COc1cccc(CN2CC(C(=O)NCCOc3ccccc3)CCC2=O)c1 (centres undefined),2.3,-3.0,-5.3,-13.0,28.9*,2.7
COC(=O)N/N=C(\C)c1ccc(-n2ccnc2)cc1,1.0,-0.5,-1.5,-2.9,-11.1,-4.1
N=C1N(/N=C/c2ccccc2)C(=Nc2ccccc2)C(=S)N1c1ccccc1,0.9,-25.7,-2.0,-0.4,-4.0,54.9*
CC(=O)OC[C@@H]1CN(Cc2ccccc2)C[C@H](n2cnc3c(NC4CCCC4)ncnc32)O1,1.6,3.5,0.2,1.7,-3.0,-1.6
O=[N+]([O-])c1ccc2[nH]c(O)c(N=NC3CCS(=O)(=O)C3)c2c1 (centres undefined),0.8,-0.2,3.6,9.4,-5.8,-7.1
Cc1sc2nc(CN3CCCC3)nc(N3CCN(C(=O)c4ccco4)CC3)c2c1C,1.6,-5.8,-3.8,8.8,-3.7,0.4
CC(=O)Nc1ccc2c(c1)N(S(=O)(=O)c1cccs1)CCC2,0.1,6.2,0.9,3.4,-1.9,-9.2
CCC(=O)N1CCc2cc(S(=O)(=O)CCC(=O)N3CCN(c4ccc(Cl)cc4)CC3)ccc21,11.6,-5.9,1.6,-12.4,27.9*,2.5
O=C(Nc1ccccc1)Nc1ccc2ccccc2c1,16.3,-20.9,2.9,-32.7,33.4*,2.1
COc1ccc(CNC(=O)C2CCN(S(=O)(=O)c3ccc4c(c3)C(C)(C)C(=O)N4C)CC2)cc1,-2.8,-20.6,0.5,-4.9,0.5,100.9*
COc1ccc(NS(=O)(=O)c2cccc(C(=O)NNC(=O)c3cc(S(N)(=O)=O)ccc3OC)c2)cc1,-0.2,18.1,2.8,0.9,-4.3,-9.0
COc1ccc(S(=O)(=O)N(CC(=O)O)c2ccccc2)cc1,2.1,21.8*,1.6,3.7,-1.3,-12.0
CCOc1ccc2c(c1)N(C(=O)CN1C(=O)CCC1=O)C(C)(C)C=C2C,-1.9,9.6,-6.7,3.3,-4.9,-5.5
COc1ccccc1-c1cnc(C(O)c2cccc(F)c2)[nH]1 (centres undefined),0.1,1.1,0.4,-0.6,7.7,10.1
c1ccc(CSc2cc3ccccc3[nH]2)cc1,-1.5,-2.7,-5.5,-4.1,12.2,-4.2
CC(NC(=O)Nc1ccc([N+](=O)[O-])cc1)C(c1cccs1)N1CCCC1 (centres undefined),49.8*,-0.7,10.2,0.0,3.2,-9.3
COc1cc(NS(=O)(=O)c2ccc(C)cc2)c2ncccc2c1,0.9,-0.4,-5.5,-1.0,21.9,26.2
CC1OC(COCc2ccccc2)Cc2[nH][nH]c(=O)c21 (centres undefined),1.3,4.9,3.1,0.0,4.9,-4.9
